Consider 13 compounds from ChEMBL document CHEMBL4190246, “Phytochemical Studies on Two Australian Anigozanthos Plant Species” (J Nat Prod, 2017).

The source made the active and inactive calls. No cut-off for these calls is given here.

Common to all, as to format: functional, organism-based
For test [1], the system named is Candida albicans. The experiment in a line: Antimicrobial activity against Candida albicans ATCC 90028 at 32 ug/ml after 24 hrs by resazurin dye based assay. The essentials:
(§1)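 Fungi grown 3 days on yeast extract–peptone dextrose agar at 30 °C, then diluted in yeast nitrogen base broth to 2.5 × 10^5 CFU/mL. Samples from 10 mg/mL DMSO stocks, duplicate wells, final 32 μg/mL; 35 °C, 24 h. Resazurin added (0.001% final), 2 h more at 35 °C, absorbance at 530 nm. Percent inhibition against on-plate controls; Z-scores.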

Test [2] relates to Acinetobacter baumannii. The experiment in a line: Antimicrobial activity against Acinetobacter baumannii ATCC 19606 at 32 ug/ml after 18 hrs. The conditions noted are these: ATCC 19606 = CIP 70.34 = JCM 6841. The essentials:
(§2)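 Single-concentration screen: samples from 10 mg/mL DMSO stocks, duplicate wells; overnight culture in cation-adjusted Mueller Hinton broth at 37 °C, added to 5 × 10^5 CFU/mL, final compound 32 μg/mL; 37 °C, 18 h. Growth read as absorbance at 600 nm; percent inhibition against media-only and untreated-cell controls on the same plate, significance by Z-score.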

In test [3] the test system is Cryptococcus neoformans. The experiment in a line: Antimicrobial activity against Cryptococcus neoformans ATCC 208821 at 32 ug/ml after 24 hrs by resazurin dye based assay. The procedure, abridged:
as §1
On the technique in general: Resazurin is reduced to fluorescent resorufin, in cell work by metabolically active cells.

For test [4], the system named is Escherichia coli. The experiment in a line: Antimicrobial activity against Escherichia coli ATCC 25922 at 32 ug/ml after 18 hrs. The essentials: as §2
The subject of test [5] is Klebsiella pneumoniae. The experiment in a line: Antimicrobial activity against Klebsiella pneumoniae ATCC 700603 at 32 ug/ml after 18 hrs. The procedure, abridged:
as §2

The subject of test [6] is Staphylococcus aureus. The experiment in a line: Antimicrobial activity against methicillin-resistant Staphylococcus aureus ATCC 43300 at 32 ug/ml after 18 hrs. The procedure, abridged:
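Single-concentration screen (COADD): samples dissolved in DMSO at 10 mg/mL stock, plated in duplicate; overnight culture in cation-adjusted Mueller Hinton broth at 37 °C added to 5 × 10^5 CFU/mL, final 32 μg/mL. Incubated 37 °C. Read-out absorbance 600 nm; percent growth inhibition versus media-only and untreated-cell controls on the same plate; significance by Z-score from sample wells.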

Test [7] deals with Pseudomonas aeruginosa. As to the kind of experiment: Antimicrobial activity against Pseudomonas aeruginosa ATCC 27853 at 32 ug/ml after 18 hrs. The procedure, abridged:
as §2

Test [8] relates to Acinetobacter baumannii. As to the kind of experiment: Antimicrobial activity against Acinetobacter baumannii ATCC 19606 at 52.4 uM after 18 hrs. The settings on record: ATCC 19606 = CIP 70.34 = JCM 6841. The procedure, abridged:
as §2

For test [9], the system named is Acinetobacter baumannii. The experiment in a line: Antimicrobial activity against Acinetobacter baumannii ATCC 19606 at 53.9 uM after 18 hrs. The settings on record: ATCC 19606 = CIP 70.34 = JCM 6841. The procedure, abridged: as §2
Test [10] deals with Acinetobacter baumannii. As to the kind of experiment: Antimicrobial activity against Acinetobacter baumannii ATCC 19606 at 94.9 uM after 18 hrs. The conditions noted are these: ATCC 19606 = CIP 70.34 = JCM 6841. The essentials: as §2

Regarding `O=C(O)[C@H]1O[C@@H](Oc2cc(O)c3c(=O)cc(-c4ccc(O)cc4)oc3c2)[C@H](O)[C@@H](O)[C@@H]1O`, the result in test [1], in [2], in test [3], in test [4], in test [5] and in test [6] was inactive. Further, in test [7], the outcome was inactive.
As to `C[C@@H]1O[C@@H](OC[C@H]2O[C@@H](Oc3cc4c(O)cc(O)cc4[o+]c3-c3ccc(O)c(O)c3)[C@H](O)[C@@H](O)[C@@H]2O)[C@H](O)[C@H](O)[C@H]1O`, the outcome in test [1], in test [3], in test [4], in test [5], in test [6] and in test [7] was inactive. In addition, the outcome in test [8] was Active.
`O=C(/C=C/c1ccc(O)cc1)OC[C@H]1O[C@@H](Oc2c(-c3ccc(O)c(O)c3)oc3cc(O)cc(O)c3c2=O)[C@H](O)[C@@H](O)[C@@H]1O`: the result in test [1], in [2], in test [3], in test [4], in test [5] and in test [6] was inactive. Besides, in test [7], the result was inactive.
As for `O=c1cc(-c2ccc(O)c(O)c2)oc2cc(O[C@@H]3O[C@H](CO)[C@@H](O)[C@H](O)[C@H]3O)cc(O)c12`, the result in test [1], in [2], in test [3], in [4], in test [5] and in test [6] was inactive. For the same compound, the outcome in [7] was inactive.
`O=C(/C=C/c1ccc(O)cc1)OC[C@H]1O[C@@H](Oc2cc3c(O)cc(O)cc3[o+]c2-c2ccc(O)c(O)c2)[C@H](O)[C@@H](O)[C@@H]1O`: the result in test [1], in [2], in test [3], in test [4], in [5] and in [6] was inactive. Besides, the outcome in test [7] was inactive.
In the case of `C[C@@H]1O[C@@H](OC[C@H]2O[C@@H](Oc3c(-c4ccc(O)cc4)oc4cc(O)cc(O)c4c3=O)[C@H](O)[C@@H](O)[C@@H]2O)[C@H](O)[C@H](O)[C@H]1O`, the outcome in test [1], in test [3], in test [4], in test [5], in [6] and in [7] was inactive. For the same compound, the outcome in [9] was Active.
`O=C(/C=C/c1ccc(O)cc1)OC[C@H]1O[C@@H](Oc2c(-c3ccc(O)cc3)oc3cc(O)cc(O)c3c2=O)[C@H](O)[C@@H](O)[C@@H]1O`: the result in test [1], in test [2], in test [3], in test [4], in [5] and in test [6] was inactive. The result in [7] was inactive.
On to `NC(CCCC(OC(=O)/C=C/c1ccc(O)cc1)C(=O)O)C(=O)O` (stereo unspecified), for which the outcome in test [1], in [3], in test [4], in test [5], in test [6] and in test [7] was inactive. Besides, the outcome in test [10] was Active.
Turning to `C[C@@H]1O[C@@H](OC[C@H]2O[C@@H](Oc3c(-c4ccc(O)c(O)c4)oc4cc(O)cc(O)c4c3=O)[C@H](O)[C@@H](O)[C@@H]2O)[C@H](O)[C@H](O)[C@H]1O`, the result in test [1], in test [2], in [3], in test [4], in [5] and in test [6] was inactive. In addition, the result in test [7] was inactive.
With `O=c1c(O)c(-c2ccc(O)cc2)oc2cc(O)cc(O)c12`, the outcome in test [1], in test [2], in [3], in [4], in [5] and in test [6] was inactive. For the same compound, the outcome in test [7] was inactive.
In the case of `O=c1c(O[C@@H]2O[C@H](CO)[C@@H](O)[C@H](O)[C@H]2O)c(-c2ccc(O)c(O)c2)oc2cc(O)cc(O)c12`, the outcome in test [1], in test [2], in test [3], in test [4], in [5] and in test [6] was inactive. In [7], the result was inactive.
As to `O=C1c2c(O)cc(O)cc2O[C@H](c2ccc(O)c(O)c2)[C@H]1O`, the outcome in test [1], in [2], in test [3], in [4], in test [5] and in test [6] was inactive. In test [7], the result was inactive.
Consider `O=C(/C=C/c1ccc(O)cc1)O[C@H]1[C@H](O)[C@@H](O)[C@H](Oc2cc(O)c(O)c(C(=O)/C=C/c3ccc(O)cc3)c2)O[C@@H]1CO`, for which the result in [1], in test [2], in test [3], in test [4], in test [5] and in [6] was inactive. In [7], the result was inactive.
